Sampled rows, rich in hits. Any-hit rate of the full collection: about 2.6%.
TCR-CD3 inh – human TCR-CD3 binding inhibition | actives 0.37% (n = 360,000) | TAMRA-labeled TCR probe fluorescence, biochemical | AID 651800 | inhibition, % at 9.4 µM; in the data active = inhibition above about 19%;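 also: recombinant mutant TCR 2C K166C tagged with TAMRA read by polarization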
HTRA1 inh – HTRA1 (human) protease inhibition; Q92743; recombinant HTRA1, FP-rhodamine activity-based probe, fluorescence polarization; inhibition, % at 5.96 µM; actives 0.5% (n = 340,000); AID 504803; in the data active = inhibition above about 36%
mABHD4 FP – inhibits mouse alpha/beta hydrolase domain 4 | purified mABHD4, FP-Rh probe fluorescence polarization | inhibition, % at 8.92 µM | actives 0.54% (n = 370,000) | AID 720543;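 active = inhibition exceeding the mean over every tested compound plus 3 SD, cut at about 30% in these data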
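Material: mouse ABHD4 enzyme, wild type; Benchmarks: S159A mutant high control, sample median low control; Buffer or medium: HEPES pH 7.0, NaCl, Pluronic buffer; Signal: fluorescence polarization; Read-out: percent inhibition of probe binding, normalized to plate controls; Timing: pre-incubation 45 min, probe exposure 60 min, at 25 °C; Dosing: 8.92 µM, single dose.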
SIAE primary – human SIAE inhibition, primary screen | actives 0.69% (n = 370,000) | inhibition, % at 9.66 µM | Q9HAT2 | SIAE FP-Rh probe binding, fluorescence polarization;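 active = inhibition above a cutoff: mean of compounds within the control limits plus 3 SD of those, cut at about 17% in these data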
PRMT1 inh – PRMT1 (human) inhibition, primary screen | Q99873 | recombinant PRMT1, activity-based probe fluorescence polarization | inhibition, % at 2.79 µM | actives 1.3% (n = 370,000) | AID 652257;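 active = inhibition above about 21% made by adding two undisclosed values, limit read from the data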
Target sequence (Q99873 whole entry, looked up): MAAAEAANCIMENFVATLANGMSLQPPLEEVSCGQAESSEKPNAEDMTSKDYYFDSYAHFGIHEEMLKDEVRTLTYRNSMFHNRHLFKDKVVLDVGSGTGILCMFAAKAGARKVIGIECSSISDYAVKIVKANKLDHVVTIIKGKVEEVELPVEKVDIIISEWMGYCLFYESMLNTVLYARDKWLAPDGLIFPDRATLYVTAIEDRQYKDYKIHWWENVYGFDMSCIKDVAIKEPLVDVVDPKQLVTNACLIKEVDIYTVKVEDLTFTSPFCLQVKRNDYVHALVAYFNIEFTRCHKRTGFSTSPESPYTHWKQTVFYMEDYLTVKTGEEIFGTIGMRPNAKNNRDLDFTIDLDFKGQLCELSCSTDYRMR
Of the large screens only hits and unclear results are named; the others gave an inactive call; ! = not active in a repeat.

Cc1cc(Cl)ccc1NC(=O)CN1C(=O)NC2(CCCC2)C1=O	none
O=C(O)c1cc(N/N=C/c2ccc(N3CCOCC3)s2)ccc1Cl	mABHD4 FP 44, SIAE primary 21, PRMT1 inh 33
CN(C)c1ccc(NS(=O)(=O)c2ccc(Cl)cc2)cc1	PRMT1 inh 23
CCOC(=O)C1=C(C)N(c2ccccc2)C(=O)/C1=C\c1ccc(O)c(OC)c1	PRMT1 inh 41.7
Oc1ccc2c(c1)C1CCCC1(N1CCOCC1)O2 (stereo unspecified)	mABHD4 FP 34.2, PRMT1 inh 27.2
NS(=O)(=O)c1cccc(-n2cnnn2)c1	none
O=C(CSc1nc(O)cc(=O)n1-c1ccccc1)Nc1ccc2c3c(cccc13)CC2	none
Cc1cccc(CS(=O)(=O)c2ncc(Cl)c(C(=O)NCc3ccc4c(c3)OCO4)n2)c1	PRMT1 inh 22
CC(=O)Nc1ccc(NC(=O)CC2Nc3cccc4cccc(c34)NC2=O)cc1 (stereo unspecified)	none
O=C(Oc1ccccc1)c1ccc(NC(=O)c2ccco2)cc1	PRMT1 inh 24.4
CCOC(=O)C1=C(COC(=O)/C=C/c2ccc(C)o2)NC(=O)NC1C (stereo unspecified)	PRMT1 inh 23
CC(CCc1ccccc1)NCC(O)c1ccc(O)c(C(N)=O)c1 (stereo unspecified)	none
CC(C)C[C@@H]1COc2cccc(NC3CC3)c2S(=O)(=O)N1	none (no result: HTRA1 inh)
CCCCCCSc1ccc([C@H]2N[C@@](Cc3ccccc3)(C(=O)OC)[C@H]3C(=O)N(C)C(=O)[C@@H]23)cc1OC	none
Oc1c(CN2CCc3ccccc3C2)cc(Cl)c2cccnc12	HTRA1 inh 69 (no result: TCR-CD3 inh, mABHD4 FP, SIAE primary, PRMT1 inh)
CC(C)C1=Nc2cccc3cccc(c23)N1	none
O=C(N/N=C/c1ccc2c(c1)OCO2)C1CC1	none
O=C(O)CN1C(=O)/C(=C\c2cc(Br)ccc2OCc2ccc([N+](=O)[O-])cc2)SC1=S	PRMT1 inh 24
COc1cc([N+](=O)[O-])cc(/C=C2/SC(=S)N(Cc3ccccc3)C2=O)c1O	PRMT1 inh 21
Cc1c(C(=O)N2CCCCCC2)c(S(=O)(=O)Nc2ccc(F)cc2)c(C)n1C	none
CCOC(=O)c1c(C)c(C(=O)NCCc2ccccc2)c(C)n1C	none
CCOc1cc(C2Nc3cccc4cccc(c34)N2)ccc1O	HTRA1 inh 37 (no result: TCR-CD3 inh, mABHD4 FP, SIAE primary, PRMT1 inh)
O=c1oc2ccccc2cc1-c1csc(NN=C2CCCC2)n1	none
CCOc1ccc(N(CC(=O)NC2CCCC2)C(=O)Cn2nnc(-c3ccc(C)o3)n2)cc1	none
COc1ccc([C@H]2CC(=O)C[C@@H](CCn3cc(-c4nccn4C)nn3)O2)cc1	none (no result: HTRA1 inh)
CCOC(=O)CC(=O)CSc1nc2c(sc(=S)n2-c2ccc(C)c(C)c2)c(=O)[nH]1	none
CC(C)(C)n1nc(C2CC2)cc1NC(=O)Nc1ccccc1	none (no result: HTRA1 inh)
C[C@@H](c1ccccc1)N1C[C@@H](COCc2ccccc2)Oc2cc(N3CCC[C@H]3CO)ccc2S1(=O)=O	none (no result: HTRA1 inh)
CC[n+]1ccc(C)c2cc(S(=O)C(F)(F)F)ccc21 (stereo unspecified)	HTRA1 inh 41.6 (no result: TCR-CD3 inh, mABHD4 FP, SIAE primary, PRMT1 inh)
O=C(COc1ccc2c3c(c(=O)oc2c1)CCC3)NC(Cc1ccc(Cl)cc1)C(=O)O (stereo unspecified)	none
CC(C)C(=O)N1CCCCCCN1C(=O)C(C)C	none
N#CC12COC3(CCCCC3C1(C#N)C#N)OC2=N (stereo unspecified)	PRMT1 inh 35
Cc1ccc(OCCOC(=O)CN2C(=O)NC3(CCCC3)C2=O)cc1	none
Cc1ccc(C)c(NC(=O)CN(C)C(=O)COc2cccc3c2OC(C)(C)C3)c1	none
CC(=O)Oc1cc2cccc(OC(C)=O)c(=O)c2c(OC(C)=O)c1OC(C)=O	HTRA1 inh 70 (no result: TCR-CD3 inh, mABHD4 FP, SIAE primary, PRMT1 inh)
COc1ccc(-c2oc3c(c2C#CC2(O)CCCCC2)C(OC(C)=O)CCC3)cc1 (stereo unspecified)	none (no result: HTRA1 inh)
CSc1nnc(C)c(/C=C/Nc2ccc(C)cc2)n1	none
CCN1/C(=C/c2ccc3cc(C)ccc3[n+]2C)Sc2ccc3sccc3c21	none
Cc1ccccc1NC(=O)c1c(C)[nH]c(=S)c(C#N)c1-c1ccc(Cl)cc1	none (no result: HTRA1 inh)
Cc1ccc(S(=O)(=O)Nn2c(O)c(C=C3N=c4ccccc4=N3)sc2=S)cc1	PRMT1 inh 25
Cc1ccc(Nc2cc(C)nn2-c2nc(C)cc(=O)[nH]2)cc1	HTRA1 inh 49.6 (no result: TCR-CD3 inh, mABHD4 FP, SIAE primary, PRMT1 inh)
CSc1ccc(/C=N/n2c(COc3ccccc3)n[nH]c2=S)cc1	PRMT1 inh 21.7
C(=Cc1c[nH]c2ccccc12)c1ccc2ccccc2n1	none
Cc1cc(C)c2nc(N3CCCN(C(=O)c4ccco4)CC3)c(C#N)cc2c1	PRMT1 inh 22
CC1(c2ccc([N+](=O)[O-])cc2)Nc2ccccc2S1 (stereo unspecified)	PRMT1 inh 45
O=C(CNC(=O)c1ccccc1)NCCc1ccc(O)c(O)c1	PRMT1 inh 25
COC(=O)[C@]12C[C@H](CC(=O)NCc3ccc(C)o3)C(=O)N(Cc3ccccc3)C1=C[C@H](C1CCCC1)O[C@@H]2C	PRMT1 inh 22.3 (no result: HTRA1 inh)
COc1ccc(N=C(NN)c2ccc3ccccc3n2)cc1	PRMT1 inh 27
CC(C)OC(=O)c1cn(-c2ccccc2)nc1-c1ccco1	PRMT1 inh 23.2
Cc1ccc(S(=O)(=O)N/N=C/c2ccccc2O)cc1[N+](=O)[O-]	none
O=[N+]([O-])c1ccccc1/C=C/C=N/Nc1ccc(S(=O)(=O)Nc2ccc(Cl)cc2)cc1[N+](=O)[O-]	SIAE primary 43
O=C(Oc1ccc(C(=S)N2CCOCC2)cc1Cl)c1ccccc1F	none
Cc1ccccc1OCC(=O)Nc1ccc([N+](=O)[O-])cc1	none
CC1CCN(C(=S)Nc2ccc(F)cc2)CC1	none
CCN(CC)S(=O)(=O)c1ccc2c(c1)nc(SCn1nnc3ccccc3c1=O)n2CC	PRMT1 inh 21.9
CC(=O)Nc1ccc(NC(=O)c2nc(S(=O)(=O)Cc3cccc(C)c3)ncc2Cl)cc1	PRMT1 inh 32
Cc1nn2cc(-c3ccccc3)nc2[nH]c1=O	SIAE primary 22
Cc1cc(C)nc(SCNC(=O)c2ccc(F)cc2)n1	PRMT1 inh 25.5
CCC(C)NC(=O)[C@@H]1CSC2c3ccccc3C(=O)N21 (stereo partly specified)	PRMT1 inh 21.3
S=C(NCc1ccccc1)N1CCN(C2CCCCC2)CC1	none

Assay outcomes deposited in PubChem by The Scripps Research Institute Molecular Screening Center.
